In ChEMBL document CHEMBL4028861, “Selective Nonsteroidal Glucocorticoid Receptor Modulators for the Inhaled Treatment of Pulmonary Diseases” (J Med Chem, 2017):
Values after ≈ are worked out from the molar mass of the structure shown. Blank lines part the entries; values can stand above or below the molecule they belong to.

Assays:
[1] = Drug degradation in human hepatocytes at 10 uM up to 120 mins by LC-MS/MS analysis; type: ADME, cell-based, Hepatocyte; settings: 2 h
[2] = Drug degradation in rat hepatocytes at 10 uM up to 120 mins by LC-MS/MS analysis; type: ADME, cell-based, Hepatocyte; settings: 2 h
[3] = Drug degradation in dog hepatocytes at 10 uM up to 120 mins by LC-MS/MS analysis; type: ADME, cell-based, Canis lupus familiaris, Hepatocyte; settings: 2 h
[4] = Drug degradation in human hepatocytes assessed as 5-hydroxy-indazole formation at 10 uM up to 120 mins by LC-MS/MS analysis; type: ADME, cell-based, Hepatocyte; settings: 2 h
[5] = Drug degradation in rat hepatocytes assessed as 5-hydroxy-indazole formation at 10 uM up to 120 mins by LC-MS/MS analysis; type: ADME, cell-based, Hepatocyte; settings: 2 h
[6] = Drug degradation in dog hepatocytes assessed as 5-hydroxy-indazole formation at 10 uM up to 120 mins by LC-MS/MS analysis; type: ADME, cell-based, Canis lupus familiaris, Hepatocyte; settings: 2 h
[7] = Intrinsic clearance in human hepatocytes assessed per million cells; type: ADME, cell-based, Hepatocyte; settings: read-out: CLH
[8] = Lipophilicity, log D of the compound by chromatography; type: physicochemical
[9] = Solubility of the compound in phosphate buffer at pH 7.4 using liquid sample at 20 degreeC; type: physicochemical
In short: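 Solubility measured in 0.1 M phosphate buffer at pH 7.4 and 20 °C, starting from a 10 mM DMSO stock solution.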

[10] = Solubility of the compound in phosphate buffer at pH 7.4 using solid sample at 23 degreeC; type: physicochemical
In short: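 Solubility measured in 0.1 M phosphate buffer at pH 7.4 and 23 °C, starting from crystalline solid.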

[11] = Intrinsic clearance in Wistar Han rat hepatocytes assessed per 10^6 cells; type: ADME, cell-based, Hepatocyte; settings: read-out: CLH
[12] = Clearance in Wistar Han rat at 1 umol/kg, iv administered as bolus dose by LC-MS/MS analysis; type: ADME, organism-based; settings: in vivo
[13] = Volume of distribution at steady state in Wistar Han rat at 1 umol/kg, iv administered as bolus dose by LC-MS/MS analysis; type: ADME, organism-based; settings: in vivo, read-out: Vdss
[14] = Terminal half life in Wistar Han rat 1 umol/kg, iv administered as bolus dose by LC-MS/MS analysis; type: ADME, organism-based; settings: in vivo, read-out: beta t1/2 (converted)
[15] = Oral bioavailability in Wistar Han rat administered via gavage by LC-MS/MS analysis; type: ADME, organism-based; settings: in vivo
[16] = Thermodynamic solubility of the compound in human intestinal fluid; type: physicochemical; settings: read-out: Therm_solubility
Lung [17] = experiment: Drug uptake in Wistar Han rat lung at 0.1 umol/kg, administered as dry powder inhalation after 4 hrs by LC-MS/MS analysis; type: ADME; settings: in vivo, inhaled_or_intranasal
Lung [18] = experiment: Drug uptake in Wistar Han rat lung at 0.1 umol/kg, administered as dry powder inhalation after 24 hrs by LC-MS/MS analysis; type: ADME, tissue-based; settings: in vivo, inhaled_or_intranasal
[19] = AUC (0 to infinity) in Wistar Han rat lung at 0.1 umol/kg, administered as dry powder inhalation by LC-MS/MS analysis; type: ADME; design: dose 0.1 umol/kg, route respiratory (INHALATION), time infinity; settings: inhaled or intranasal
[20] = Apparent terminal half life in Wistar Han rat lung at 0.1 umol/kg, administered as dry powder inhalation by LC-MS/MS analysis; type: ADME; settings: inhaled or intranasal, read-out: betat1/2(app) (converted)
[21] = Mean residence time in Wistar Han rat lung at 0.1 umol/kg, administered as dry powder inhalation by LC-MS/MS analysis; type: ADME, tissue-based; settings: inhaled or intranasal
[22] = Cmax in Wistar Han rat plasma at 0.1 umol/kg, administered as dry powder inhalation by LC-MS/MS analysis; type: ADME; design: dose 0.1 umol/kg, route respiratory (INHALATION); settings: inhaled or intranasal
Rattus norvegicus = experiment: Toxicity in inhaled CRL:CD Sprague Dawley rat model of sephadex induced lung edema assessed as induction of thymic involution administered once per day for 3 days; settings: in vivo, inhaled_or_intranasal, 72 h
In short: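 Thymic involution scored in the same Sephadex-challenged rats dosed by inhalation, as a sensitive marker of systemic GR agonism.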

Drug degradation [1]: Metabolite_Detected
Drug degradation [2]: Metabolite_Detected
Drug degradation [3]: Metabolite_Detected
Drug metabolism [4]: Metabolite_Detected
Drug metabolism [5]: Metabolite_Detected
Drug metabolism [6]: Metabolite_Detected
SMILES: C[C@H](NC(=O)C(C)(F)F)[C@H](Oc1ccc2c(cnn2-c2cccc([14C](=O)N[C@@H]3CCOC3)c2)c1)c1ccc2c(c1)OCCO2

hepatocyte CLint [7]: 14 µL/min/1e6 cells
chromatographic logD [8]: 5.7
SMILES: C[C@H](NC(=O)C(C)(F)F)[C@H](Oc1ccc2c(cnn2-c2ccc(F)cc2)c1)c1ccc2c(c1)OCC2

hepatocyte CLint [7]: 17 µL/min/1e6 cells
chromatographic logD [8]: 3.6
solubility [9]: 0.16 µM (≈ 0.0993 µg/mL)
solubility thermodynamic [10]: 0.22 µM (≈ 0.137 µg/mL)
SMILES: C[C@H](NC(=O)C(C)(F)F)[C@H](Oc1ccc2c(cnn2-c2cccc(C(=O)N[C@@H]3CCOC3=O)c2)c1)c1ccc2c(c1)OCCO2

hepatocyte CLint [7]: 21 µL/min/1e6 cells
chromatographic logD [8]: 3.6
solubility [9]: < 0.1 µM
solubility thermodynamic [10]: 0.02 µM (≈ 0.0126 µg/mL)
hepatocyte CLint [11]: 25 µL/min/1e6 cells
clearance [12]: 73 mL/min/kg
Vd [13]: 0.81 L/kg
half-life [14]: 0.1 h
bioavailability [15]: 0.3%
solubility thermodynamic [16]: 1.3 µM (≈ 0.816 µg/mL)
Drug uptake (Lung [17]): 41 %ID
Drug uptake (Lung [18]): 8.6 %ID
AUC(0-inf) [19]: 190 µM·h
half-life [20]: 9 h
MRT [21]: 10 h
Cmax [22]: 12 nM
SMILES: C[C@H](NC(=O)C(C)(F)F)[C@H](Oc1ccc2c(cnn2-c2cccc(C(=O)NCc3cccnc3)c2)c1)c1ccc2c(c1)OCOC2
ED25 (Rattus norvegicus): 0.027 mg/kg

hepatocyte CLint [7]: 11 µL/min/1e6 cells
chromatographic logD [8]: 2.9
solubility [9]: 47 µM (≈ 29.8 µg/mL)
SMILES: C[C@H](NC(=O)C(C)(F)F)[C@H](Oc1ccc2c(cnn2-c2cccc(C(=O)N3CCC[C@@H]3C(N)=O)c2)c1)c1ccc2c(c1)OCCO2

hepatocyte CLint [7]: 23 µL/min/1e6 cells
chromatographic logD [8]: 3.6
solubility [9]: 0.01 µM (≈ 0.00655 µg/mL)
solubility thermodynamic [10]: 0.68 µM (≈ 0.445 µg/mL)
SMILES: C[C@H](NC(=O)C(C)(F)F)[C@H](Oc1ccc2c(cnn2-c2cccc(C(=O)N[C@H]3CCS(=O)(=O)C3)c2)c1)c1ccc2c(c1)OCCO2

hepatocyte CLint [7]: 20 µL/min/1e6 cells
chromatographic logD [8]: 5.4
SMILES: C[C@H](NC(=O)C(C)(F)F)[C@H](Oc1ccc2c(cnn2-c2ccc(F)cc2)c1)c1ccc2c(c1)COCO2

hepatocyte CLint [7]: 15 µL/min/1e6 cells
chromatographic logD [8]: 5.4
SMILES: C[C@H](NC(=O)C(C)(F)F)[C@H](Oc1ccc2c(cnn2-c2ccc(F)cc2)c1)c1ccc2c(c1)OCOC2

hepatocyte CLint [7]: < 2.7 µL/min/1e6 cells
SMILES: C[C@H](NC(=O)C(F)(F)F)[C@H](Oc1ccc2c(cnn2-c2ccc(F)cc2)c1)c1cccc(OS(=O)(=O)O)c1

hepatocyte CLint [7]: 33 µL/min/1e6 cells
chromatographic logD [8]: 4.9
hepatocyte CLint [11]: 28 µL/min/1e6 cells
clearance [12]: 103 mL/min/kg
Vd [13]: 31 L/kg
half-life [14]: 3.3 h
bioavailability [15]: < 0.1%
solubility thermodynamic [16]: 0.62 µM (≈ 0.31 µg/mL)
Drug uptake (Lung [17]): 43 %ID
Drug uptake (Lung [18]): 1.9 %ID
AUC(0-inf) [19]: 200 µM·h
half-life [20]: 4.5 h
MRT [21]: 6.5 h
Cmax [22]: 24 nM
SMILES: CCC(=O)O[C@]1(C(=O)SCF)[C@H](C)C[C@H]2[C@@H]3C[C@H](F)C4=CC(=O)C=C[C@]4(C)[C@@]3(F)[C@@H](O)C[C@@]21C [FLUTICASONE PROPIONATE]
ED25 (Rattus norvegicus): 0.0039 mg/kg

hepatocyte CLint [7]: 22 µL/min/1e6 cells
chromatographic logD [8]: 3.6
solubility [9]: < 0.01 µM
solubility thermodynamic [10]: < 0.1 µM
hepatocyte CLint [11]: 31 µL/min/1e6 cells
Vd [13]: 2.8 L/kg
half-life [14]: 0.3 h
bioavailability [15]: < 0.1%
solubility thermodynamic [16]: 0.3 µM (≈ 0.196 µg/mL)
Drug uptake (Lung [17]): 93 %ID
Drug uptake (Lung [18]): 91 %ID
AUC(0-inf) [19]: 5200 µM·h
half-life [20]: 179 h
MRT [21]: 210 h
Cmax [22]: 4.9 nM
SMILES: C[C@H](NC(=O)C(C)(F)F)[C@H](Oc1ccc2c(cnn2-c2cccc(C(=O)N[C@@H]3CCS(=O)(=O)C3)c2)c1)c1ccc2c(c1)OCCO2
ED25 (Rattus norvegicus): > 0.13 mg/kg

chromatographic logD [8]: 3.9
solubility [9]: 2 µM (≈ 1.13 µg/mL)
solubility thermodynamic [10]: 0.12 µM (≈ 0.0675 µg/mL)
SMILES: C[C@H](NC(=O)C(C)(F)F)[C@H](Oc1ccc2c(cnn2-c2cccc(C(=O)N[C@@H]3CCOC3=O)c2)c1)c1ccccc1

hepatocyte CLint [7]: 30 µL/min/1e6 cells
chromatographic logD [8]: 3.7
solubility [9]: 1.3 µM (≈ 0.789 µg/mL)
solubility thermodynamic [10]: 0.09 µM (≈ 0.0546 µg/mL)
SMILES: C[C@H](NC(=O)C(C)(F)F)[C@H](Oc1ccc2c(cnn2-c2cccc(C(=O)N[C@H]3CCOC3)c2)c1)c1ccc2c(c1)OCCO2
